Reference: ChEMBL document CHEMBL5058577, “EUbOPEN Chemogenomics Library 2 (Multiplex)” (2022)

Test system: HEK-293T
Assay: Multiplex assay against HEK293T
Type: toxicity, cell-based
Conditions: human
Summary of the method: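 Per cents of healthy-nucleus cells form the tubulin, mitochondrial-mass and membrane-permeability phenotype values. Live cells were stained at seeding with Hoechst33342, BioTracker Green Microtubule Cytoskeleton Dye, MitoTracker Red and Annexin V Alexa Fluor 680. After compound addition they were imaged on a CQ1 microscope at 37°C and 5% CO2, and CellPathfinder machine-learning gating split them into Hoechst high-intensity objects or normal cells, normal cells into healthy, pyknosed or fragmented nuclei, and pyknosed cells into mitotic or apoptotic.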

[1] = 12 h, 1 µM, compound concentration 1 uM, replicate 1
[2] = 12 h, 1 µM, compound concentration 1 uM, replicate 2
[3] = 12 h, 10 µM, compound concentration 10 uM, replicate 1
[4] = 12 h, 10 µM, compound concentration 10 uM, replicate 2
[5] = 24 h, 1 µM, compound concentration 1 uM, replicate 1
[6] = 24 h, 1 µM, compound concentration 1 uM, replicate 2
[7] = 24 h, 10 µM, compound concentration 10 uM, replicate 1
[8] = 24 h, 10 µM, compound concentration 10 uM, replicate 2
[9] = 48 h, 1 µM, compound concentration 1 uM, replicate 1
[10] = 48 h, 1 µM, compound concentration 1 uM, replicate 2
[11] = 48 h, 10 µM, compound concentration 10 uM, replicate 1
[12] = 48 h, 10 µM, compound concentration 10 uM, replicate 2

Compound: CCCC(CCC)C(=O)O [VALPROIC ACID]
- Population Apoptotic (%) [1]: 39%
- Population Fragmented Nuclei (%) [1]: 6%
- Population Healthy Nuclei (%) [1]: 81%
- Population Hoechst High Intensity Objects (%) [1]: 6%
- Population Membrane Permeable-Phenotype (%) [1]: 0%
- Population Mitochondria Different-Phenotype (%) [1]: 29%
- Population Mitotic Cells (%) [1]: 60%
- Population Normal (%) [1]: 93%
- Population Pyknosed Nuclei (%) [1]: 12%
- Population Tubulin-Different-Phenotype (%) [1]: 20%
- Total Cell Count [1]: 513
- Population Apoptotic (%) [2]: 28%
- Population Fragmented Nuclei (%) [2]: 5%
- Population Healthy Nuclei (%) [2]: 79%
- Population Hoechst High Intensity Objects (%) [2]: 5%
- Population Mitochondria Different-Phenotype (%) [2]: 46%
- Population Mitotic Cells (%) [2]: 71%
- Population Normal (%) [2]: 94%
- Population Pyknosed Nuclei (%) [2]: 15%
- Population Tubulin-Different-Phenotype (%) [2]: 16%
- Total Cell Count [2]: 367
- Population Apoptotic (%) [3]: 34%
- Population Fragmented Nuclei (%) [3]: 6%
- Population Healthy Nuclei (%) [3]: 82%
- Population Hoechst High Intensity Objects (%) [3]: 6%
- Population Membrane Permeable-Phenotype (%) [3]: 0%
- Population Mitochondria Different-Phenotype (%) [3]: 40%
- Population Mitotic Cells (%) [3]: 66%
- Population Normal (%) [3]: 93%
- Population Pyknosed Nuclei (%) [3]: 11%
- Population Tubulin-Different-Phenotype (%) [3]: 26%
- Total Cell Count [3]: 455
- Population Apoptotic (%) [4]: 44%
- Population Fragmented Nuclei (%) [4]: 7%
- Population Healthy Nuclei (%) [4]: 81%
- Population Mitochondria Different-Phenotype (%) [4]: 49%
- Population Mitotic Cells (%) [4]: 55%
- Population Tubulin-Different-Phenotype (%) [4]: 20%
- Total Cell Count [4]: 446
- Population Apoptotic (%) [5]: 28%
- Population Fragmented Nuclei (%) [5]: 8%
- Population Healthy Nuclei (%) [5]: 78%
- Population Hoechst High Intensity Objects (%) [5]: 4%
- Population Membrane Permeable-Phenotype (%) [5]: 1%
- Population Mitochondria Different-Phenotype (%) [5]: 22%
- Population Mitotic Cells (%) [5]: 71%
- Population Normal (%) [5]: 95%
- Population Pyknosed Nuclei (%) [5]: 12%
- Population Tubulin-Different-Phenotype (%) [5]: 16%
- Total Cell Count [5]: 663
- Population Apoptotic (%) [6]: 45%
- Population Fragmented Nuclei (%) [6]: 6%
- Population Healthy Nuclei (%) [6]: 83%
- Population Membrane Permeable-Phenotype (%) [6]: 0%
- Population Mitochondria Different-Phenotype (%) [6]: 26%
- Population Mitotic Cells (%) [6]: 54%
- Population Pyknosed Nuclei (%) [6]: 9%
- Population Tubulin-Different-Phenotype (%) [6]: 10%
- Total Cell Count [6]: 469
- Population Apoptotic (%) [7]: 28%
- Population Fragmented Nuclei (%) [7]: 9%
- Population Healthy Nuclei (%) [7]: 81%
- Population Hoechst High Intensity Objects (%) [7]: 4%
- Population Membrane Permeable-Phenotype (%) [7]: 0%
- Population Mitochondria Different-Phenotype (%) [7]: 16%
- Population Mitotic Cells (%) [7]: 71%
- Population Normal (%) [7]: 95%
- Population Pyknosed Nuclei (%) [7]: 9%
- Population Tubulin-Different-Phenotype (%) [7]: 15%
- Total Cell Count [7]: 649
- Population Apoptotic (%) [8]: 23%
- Population Fragmented Nuclei (%) [8]: 8%
- Population Healthy Nuclei (%) [8]: 86%
- Population Hoechst High Intensity Objects (%) [8]: 3%
- Population Mitochondria Different-Phenotype (%) [8]: 30%
- Population Mitotic Cells (%) [8]: 76%
- Population Normal (%) [8]: 96%
- Population Pyknosed Nuclei (%) [8]: 5%
- Population Tubulin-Different-Phenotype (%) [8]: 11%
- Total Cell Count [8]: 593
- Population Apoptotic (%) [9]: 19%
- Population Fragmented Nuclei (%) [9]: 14%
- Population Healthy Nuclei (%) [9]: 78%
- Population Hoechst High Intensity Objects (%) [9]: 2%
- Population Membrane Permeable-Phenotype (%) [9]: 3%
- Population Mitochondria Different-Phenotype (%) [9]: 11%
- Population Mitotic Cells (%) [9]: 80%
- Population Normal (%) [9]: 97%
- Population Pyknosed Nuclei (%) [9]: 6%
- Population Tubulin-Different-Phenotype (%) [9]: 9%
- Total Cell Count [9]: 1112
- Population Apoptotic (%) [10]: 36%
- Population Fragmented Nuclei (%) [10]: 10%
- Population Healthy Nuclei (%) [10]: 81%
- Population Hoechst High Intensity Objects (%) [10]: 3%
- Population Membrane Permeable-Phenotype (%) [10]: 1%
- Population Mitochondria Different-Phenotype (%) [10]: 17%
- Population Mitotic Cells (%) [10]: 63%
- Population Normal (%) [10]: 96%
- Population Pyknosed Nuclei (%) [10]: 8%
- Population Tubulin-Different-Phenotype (%) [10]: 10%
- Total Cell Count [10]: 700
- Population Apoptotic (%) [11]: 21%
- Population Fragmented Nuclei (%) [11]: 15%
- Population Healthy Nuclei (%) [11]: 79%
- Population Hoechst High Intensity Objects (%) [11]: 3%
- Population Membrane Permeable-Phenotype (%) [11]: 1%
- Population Mitochondria Different-Phenotype (%) [11]: 11%
- Population Mitotic Cells (%) [11]: 78%
- Population Normal (%) [11]: 96%
- Population Pyknosed Nuclei (%) [11]: 5%
- Population Tubulin-Different-Phenotype (%) [11]: 9%
- Total Cell Count [11]: 1088
- Population Apoptotic (%) [12]: 27%
- Population Fragmented Nuclei (%) [12]: 13%
- Population Healthy Nuclei (%) [12]: 82%
- Population Hoechst High Intensity Objects (%) [12]: 1%
- Population Membrane Permeable-Phenotype (%) [12]: 2%
- Population Mitochondria Different-Phenotype (%) [12]: 12%
- Population Mitotic Cells (%) [12]: 72%
- Population Normal (%) [12]: 98%
- Population Pyknosed Nuclei (%) [12]: 4%
- Population Tubulin-Different-Phenotype (%) [12]: 6%
- Total Cell Count [12]: 947
